Experimental data from PMC8898323 (ChemMedChem, 2021).
Entries after “also recorded” stand apart in the source; their conditions may differ. Read-outs that look alike come from different tables or passages of the source. One block for each compound: values may come before it.

Experiments:
[1] = molecular target: T1, hMGL (Homo sapiens, UniProt Q99685); experiment: Fluorescence-based hMGL inhibition counterscreen; assay type: biochemical; conditions: for hMGL inhibition, result in words: inactive tested at 1uM
T1 sequence (Q99685 1-303): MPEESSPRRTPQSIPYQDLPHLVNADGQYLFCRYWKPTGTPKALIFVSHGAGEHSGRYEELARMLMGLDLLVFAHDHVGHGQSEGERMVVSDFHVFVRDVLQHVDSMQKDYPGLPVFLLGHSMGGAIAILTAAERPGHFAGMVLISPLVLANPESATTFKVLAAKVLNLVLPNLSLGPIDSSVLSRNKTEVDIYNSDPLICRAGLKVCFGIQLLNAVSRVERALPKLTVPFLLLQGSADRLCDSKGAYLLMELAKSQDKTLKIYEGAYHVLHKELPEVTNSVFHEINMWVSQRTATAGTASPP

[2] = tested on: rat retina (AMPA excitotoxicity); conditions: cited from earlier work
[3] = molecular target: T2, hFAAH (Homo sapiens, UniProt O00519); experiment: Fluorescence-based hFAAH inhibition counterscreen; assay type: biochemical; conditions: for hFAAH inhibition, result in words: inactive tested at 1uM
T2 sequence (O00519 1-579): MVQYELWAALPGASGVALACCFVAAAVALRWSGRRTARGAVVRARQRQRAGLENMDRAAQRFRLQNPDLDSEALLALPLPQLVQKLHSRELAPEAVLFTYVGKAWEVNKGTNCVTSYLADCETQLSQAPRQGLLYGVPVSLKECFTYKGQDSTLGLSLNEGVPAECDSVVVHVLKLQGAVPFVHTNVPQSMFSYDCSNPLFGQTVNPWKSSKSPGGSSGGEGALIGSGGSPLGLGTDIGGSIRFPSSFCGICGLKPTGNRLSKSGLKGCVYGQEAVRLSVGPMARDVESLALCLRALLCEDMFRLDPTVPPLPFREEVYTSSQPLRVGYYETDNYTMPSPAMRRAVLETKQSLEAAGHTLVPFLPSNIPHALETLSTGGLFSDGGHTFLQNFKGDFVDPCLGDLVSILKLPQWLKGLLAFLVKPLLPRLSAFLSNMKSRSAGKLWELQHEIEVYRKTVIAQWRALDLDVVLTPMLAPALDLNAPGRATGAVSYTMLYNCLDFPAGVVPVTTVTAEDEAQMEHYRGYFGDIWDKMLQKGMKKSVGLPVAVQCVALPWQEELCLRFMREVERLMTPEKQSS

[4] = Cassette pharmacokinetics in brain and plasma, male CD-1 mice; assay type: in vivo, mouse; conditions: for concentration at 15 min: iv; for concentration at 30 min / concentration at 60 min: po
Summary of the method: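 Male CD-1 mice (25–30 g), cassette dosing: single iv dose of 2 mg/kg and oral dose of 8 mg/kg per compound. Plasma and brain taken 15 min after iv, and 30 and 60 min after oral dosing, n = 3 per time point. Flash-frozen tissue extracted and quantified by LC-MS/MS (SRM) with internal standards.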

[5] = Metabolic stability in human liver microsomes; assay type: in vitro ADME; conditions: NADPH
Summary of the method: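 Inhibitor pre-incubated at 37 °C with liver microsomal protein of the given species. Reaction started with NADPH, or buffer as control. Proteins precipitated, then parent remaining measured by LC-MS/MS in SRM mode to give t1/2.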

[6] = molecular target: T3, hABHD6 (Homo sapiens, UniProt Q9BV23); experiment: Fluorescence-based hABHD6 inhibition assay; assay type: biochemical; conditions: for inhibition at 10 µM: read-out: % inhibition hABHD6; for hABHD6 inhibition, result in words: words in table or text, table footnote c: inactive tested at 1uM; for fold loss in potency for ABHD6: versus the comparator analog named in the text
T3 sequence (Q9BV23 1-337): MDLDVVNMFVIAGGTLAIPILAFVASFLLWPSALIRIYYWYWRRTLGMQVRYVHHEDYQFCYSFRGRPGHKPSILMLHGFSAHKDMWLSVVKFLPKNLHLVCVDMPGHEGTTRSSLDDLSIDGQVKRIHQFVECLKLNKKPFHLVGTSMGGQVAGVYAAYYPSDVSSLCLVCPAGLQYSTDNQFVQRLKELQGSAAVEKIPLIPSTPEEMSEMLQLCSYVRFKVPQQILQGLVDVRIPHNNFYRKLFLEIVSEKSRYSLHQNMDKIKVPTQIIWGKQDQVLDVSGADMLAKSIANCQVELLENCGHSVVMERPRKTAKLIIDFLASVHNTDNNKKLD

[7] = tested on: ABHD6; conditions: read-out: IC50 ABHD6; activity-based protein profiling (ABPP) assay; ref 22b; cited from earlier work
[8] = male, CD-1, mouse, brain, 8 mg/kg
[9] = male, CD-1, mouse, plasma, 8 mg/kg
[10] = read-out: IC50 (nM) ± SEM hMGL, triplicate, eight concentrations

hMGL inhibition, result in words [1]: inactive
hFAAH inhibition, result in words [3]: inactive^f
brain permeability, result in words ([4]; comparing brain and plasma levels after iv administration at 15 min): brain permeable
Kp at 15 min ([4]; male, CD-1, mouse, brain, intravenous, 2 mg/kg): 1.2
concentration at 15 min ([4]; male, CD-1, mouse, brain, 2 mg/kg): 735 ± 56 ng/g
concentration at 30 min [4, 8]: 248 ± 89 ng/g
concentration at 60 min [4, 8]: 227 ± 95 ng/g
concentration at 15 min ([4]; male, CD-1, mouse, plasma, 2 mg/kg): 633 ± 46 ng/mL
bioavailability ([4]; male, CD-1, mouse, plasma, oral, 8 mg/kg): 28%
concentration at 30 min [4, 9]: 180 ± 72 ng/mL
concentration at 60 min [4, 9]: 140 ± 31 ng/mL
Microsomes t1/2 min Human [5]: most stable
Structure (SMILES): O=C(OC(C(F)(F)F)C(F)(F)F)N1Cc2ccc(OCCN3CCOCC3)cc2C1 [22f, 1,1,1,3,3,3-Hexafluoropropan-2-yl 5-(2-morpholinoethoxy)isoindoline-2-carboxylate]
AMPA-induced glia activation ([2]; rat retina): attenuated
retina neuroprotection ([2]; rats, AMPA excitotoxicity): dose-dependent retina neuroprotection

hMGL inhibition, result in words [1]: inactive
inhibition at 1 µM ([3]; read-out: % inhibition hFAAH): 71%
Structure (SMILES): O=C(OC(C(F)(F)F)C(F)(F)F)N1Cc2ccc(OCCN3CCCCC3)cc2C1 [22j, 1,1,1,3,3,3-Hexafluoropropan-2-yl 5-(2-(piperidin-1-yl)ethoxy)isoindoline-2-carboxylate]

hMGL inhibition, result in words [1]: lacked activity; also recorded: inactive
Structure (SMILES): O=C(OC(C(F)(F)F)C(F)(F)F)N1CCc2ccccc2C1 [14a, 1,1,1,3,3,3-Hexafluoropropan-2-yl 3,4-dihydroisoquinoline-2(1H)-carboxylate]
hFAAH inhibition, result in words [3]: lacked activity; also recorded: inactive^c

inhibition at 10 µM [6]: 37%
hABHD6 inhibition, result in words [6]: practically inactive
IC50 [1, 10]: 348 ± 7.5 nM
hFAAH inhibition, result in words [3]: inactive
Structure (SMILES): O=C(OC(C(F)(F)F)C(F)(F)F)N1CC(C(c2ccccc2)c2ccccc2)C1 [10d, 1,1,1,3,3,3-Hexafluoropropan-2-yl 3-benzhydrylazetidine-1-carboxylate]

inhibition at 10 µM [6]: 35%
hABHD6 inhibition, result in words [6]: practically inactive
hMGL inhibition, result in words [1]: inactive
hFAAH inhibition, result in words [3]: inactive
Structure (SMILES): O=C(O[C@H](CO)C(F)(F)F)N1CCc2c(Br)cccc2C1 [14j, (R)-1,1,1-trifluoro-3-hydroxypropan-2-yl 5-bromo-3,4-dihydroisoquinoline-2(1H)-carboxylate]

fold loss in potency for ABHD6 [6]: about 2 fold
IC50 [1]: 66.1 ± 2.4 nM
inhibition at 0.1 µM ([3]; read-out: % inhibition hFAAH): 33%
Structure (SMILES): N#Cc1cccc(OC(=O)N2CC(OC(c3ccc(F)cc3)c3ccc(F)cc3)C2)c1 [5a, 3-Cyanophenyl 3-(bis(4-fluorophenyl)methoxy)azetidine-1-carboxylate]

fold loss in potency for ABHD6 [6]: about 2 fold
IC50 [1]: 6.4 ± 1.5 nM
hFAAH inhibition, result in words [3]: inactive
Structure (SMILES): O=C(OC(C(F)(F)F)C(F)(F)F)N1CC(OC(c2ccc(F)cc2)c2ccc(F)cc2)C1 [6b, 1,1,1,3,3,3-Hexafluoropropan-2-yl 3-(bis(4-fluorophenyl)methoxy)azetidine-1-carboxylate]

Structure (SMILES): CC1(C)C2C(=O)N(OC(=O)N3CCc4c(Br)cccc4C3)C(=O)C21 (centres unmarked) [25b, 6,6-Dimethyl-2,4-dioxo-3-azabicyclo[3.1.0]hexan-3-yl 5-bromo-3,4-dihydro isoquinoline-2(1H)-carboxylate]
fold loss in potency for ABHD6 [6]: 2 fold
hMGL inhibition, result in words [1]: inactive
hFAAH inhibition, result in words [3]: inactive

IC50 [1, 10]: 83.5 ± 1.8 nM
hFAAH inhibition, result in words [3]: inactive
Structure (SMILES): CN(C1CN(C(=O)OC(C(F)(F)F)C(F)(F)F)C1)C(c1ccc(F)cc1)c1ccc(F)cc1 [9d, 1,1,1,3,3,3-Hexafluoropropan-2-yl 3-((bis(4-fluorophenyl)methyl) (methyl)amino) azetidine-1-carboxylate]
